We go through eight molecules from article PMC4422293 (Drug Design, Development and Therapy, 2015).

As usually defined, the MIC is the lowest concentration that inhibits growth of the organism. The low end stands for a more susceptible organism, the high end for a less susceptible organism. As a reminder, the Kd is the free concentration of one partner at which half of the binding sites on the other are occupied at equilibrium, for simple one-to-one binding. For orientation: CC50 means the concentration at which the toxic effect on the cells reaches its halfway point. The low end stands for harm at low concentration, the high end for better tolerance by the cells.

Where two headings read alike, the source gives them in different places.

In data set [1] the test system is Pseudomonas aeruginosa X13273. In words: MIC by broth dilution. The format is cell-based.
In another data set the test system is P. aeruginosa ATCC 27853. In words: MIC by broth dilution. The format is cell-based. To be noted: Pseudomonas aeruginosa, ATCC27853.
Data set [2] relates to Enterobacter aerogenes ATCC 13048. Put plainly: MIC by broth dilution. The format is cell-based. To be noted: Klebsiella aerogenes, ATCC13048. On the technique in general: Broth dilution looks for growth in wells or tubes with falling amounts of substance.
The subject of data set [3] is K. pneumoniae NR-15411 (KPC). Put plainly: MIC by broth dilution. As to conditions: Klebsiella pneumoniae. The format is cell-based.
A further data set deals with E. faecium F118 (VRE). In words: MIC by broth dilution. To be noted: Enterococcus faecium. The format is cell-based.
Data set [4] can be described thus: Surface plasmon resonance binding to immobilized 3-Lipid II. The gist of the method:
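SPR was run at 25°C on a Biacore T100. About 50 RU of farnesyl (3-isoprene) Lipid II was amine-coupled to a CM5 chip. Running buffer was 10 mM HEPES, 150 mM NaCl, 0.05% P20, pH 7.4 (±3 mM EDTA) with 10% DMSO. Screening injections were at 10 μM, with control-cell subtraction and 30 s regeneration in 50 mM NaOH. Kd came from binding isotherms, averaged over three assays.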
Background: In SPR one partner is held on a chip, and binding of the other changes the refractive index at the surface.

Data set [5] concerns Enterococcus faecium EF1509 (VRE). In words: MIC by broth dilution. The format is cell-based.
The subject of data set [6] is Staphylococcus aureus 1094 (MRSA). Put plainly: MIC by broth dilution. It counts as cell-based.
In data set [7] the test system is S. aureus HFH-30123 (MRSA). Put plainly: MIC by broth dilution. It counts as cell-based. As to conditions: Staphylococcus aureus.
The subject of data set [8] is Klebsiella pneumoniae NR-15410 (KPC). In words: MIC by broth dilution. It counts as cell-based.
Data set [9] can be described thus: Cytotoxicity against mammalian cells. To be noted: human, HeLa cells (ATCC CCL-2.2). It counts as cell-based. The method in brief:
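HeLa cells (ATCC CCL-2.2) were exposed to the test compound for 72 h. CC50 is the concentration giving a half-maximal decrease in viability, averaged over two replicate assays.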

Data set [10] relates to Enterobacter cloacae ATCC 13047. In words: MIC by broth dilution. The format is cell-based. As to conditions: ATCC13047.
Data set [11] has as its system Acinetobacter baumannii ATCC 19606. In words: MIC by broth dilution. The format is cell-based. To be noted: ATCC19606, Table 4, mean of three replicates.
For data set [12], the system named is Acinetobacter baumannii BAA-1605. In words: MIC by broth dilution. The format is cell-based. As to conditions: BAA1605.
For data set [13], the system named is Staphylococcus aureus (USA300) MRSA. In words: MIC by broth dilution. The format is cell-based. To be noted: Table S2; unit not given.
In data set [14] the test system is Staphylococcus aureus (VISA) ATCC 700699. Put plainly: MIC by broth dilution. It counts as cell-based. To be noted: Table S2; unit not given.
The next data set concerns S. aureus (VISA) NRS22. In words: MIC by broth dilution. The format is cell-based, Staphylococcus aureus. To be noted: Table S2; unit not given.
A further data set has as its system S. aureus. In words: Antibacterial activity / killing of S. aureus. The format is cell-based. To be noted: Staphylococcus aureus.
In data set [15] the test system is DNA, cell wall, protein, and lipid synthesis in S. aureus NCTC 8325. In words: Macromolecular synthesis assays, all pathways. It counts as cell-based, Staphylococcus aureus.
[16] abbreviates: read-out: Lipid II binding (Kd), Table 4, averages of three replicate assays.

On to `CN1/C(=C/C=C/c2cc(-c3ccccc3)cc(-c3ccccc3)[n+]2CCO)C(C)(C)c2ccccc21.F[B-](F)(F)F` [SF-5-332, 1-(2-Hydroxyethyl)-2,4-diphenyl-6-((1E,3E)-3-(1,3,3-trimethylindolin-2-ylidene)prop-1-en-1-yl)pyridin-1-ium tetrafluoroborate], for which the minimum inhibitory concentration (MIC) is no less than 32 µg/mL in data set [1]; no less than 32 µg/mL in the data set with P. aeruginosa ATCC 27853; no less than 32 µg/mL in data set [2]; no less than 32 µg/mL in data set [3]; 8 µg/mL against E. faecium F118 (VRE); 1 µg/mL in data set [5]. The minimum inhibitory concentration (MIC) is 1 µg/mL in [6]; 1 µg/mL in data set [7]; no less than 32 µg/mL in data set [8]; no less than 32 µg/mL in [10]; 20.2 µg/mL in data set [11]; 20.2 µg/mL in [12]. For the same molecule, the Kd in data set [4] (setting [16]) turned out to be 4.4 ± 3.02 µM. The molecule further had a CC50 at 72 h in data set [9] of 0.8 µg/mL.
As to `CN[C@H](CC(C)C)C(=O)N[C@H]1C(=O)N[C@@H](CC(N)=O)C(=O)N[C@H]2C(=O)N[C@H]3C(=O)N[C@H](C(=O)N[C@H](C(=O)O)c4cc(O)cc(O)c4-c4cc3ccc4O)[C@H](O)c3ccc(c(Cl)c3)Oc3cc2cc(c3O[C@@H]2O[C@H](CO)[C@@H](O)[C@H](O)[C@H]2O[C@H]2C[C@](C)(N)[C@H](O)[C@H](C)O2)Oc2ccc(cc2Cl)[C@H]1O` [Vancomycin], the “Antibacterial activity (MIC)” value in data set [13] was no more than 0.5; in data set [14] it was 8; in the data set on S. aureus (VISA) NRS22, 8.
For the molecule `Cc1cc(-c2ccccc2)cc(-c2ccccc2)[n+]1C` [Z56760026, 1,2-Dimethyl-4,6-diphenylpyridin-1-ium], in data set [4] (read-out: Lipid II binding Kd), the Kd was 37 µM.
On to `CC(C)C[n+]1c(/C=C/C=C2/N(C)c3ccccc3C2(C)C)cc(-c2ccccc2)cc1-c1ccccc1.F[B-](F)(F)F` [SF-5-331, 1-Isobutyl-2,4-diphenyl-6-((1E,3E)-3-(1,3,3-trimethylindolin-2-ylidene)prop-1-en-1-yl)pyridin-1-ium tetrafluoroborate], for which the MIC in data set [1] turned out to be 8 µg/mL; with S. aureus it was 1 µg/mL; against P. aeruginosa ATCC 27853 it was 32 µg/mL; in data set [2], 32 µg/mL; in data set [3], 32 µg/mL; in the data set with E. faecium F118 (VRE), 2 µg/mL. Also, the minimal inhibitory concentration (MIC) in [5] is 0.5 µg/mL; in data set [6], 1 µg/mL; in data set [7], 1 µg/mL; in [8], 16 µg/mL; in data set [10] it was 32 µg/mL; in data set [11], 8 µg/mL. Besides, the MIC in data set [12] was determined as 8 µg/mL. Moreover, the “inhibition of macromolecular synthesis pathways” value in data set [15] is recorded as “inhibited all pathways at low concentrations”. Also, in data set [4] (setting [16]), the dissociation constant (Kd) was determined as 0.34 ± 0.24 µM. Further, half-maximal cytotoxicity in [9] (CC50 at 72 h) was put at 0.26 µg/mL.
`CC(C)[n+]1c(/C=C/C=C2/N(C)c3ccccc3C2(C)C)cc(-c2ccccc2)cc1-c1ccccc1.F[B-](F)(F)F` [SF-5-330, 1-Isopropyl-2,4-diphenyl-6-((1E,3E)-3-(1,3,3-trimethylindolin-2-ylidene)prop-1-en-1-yl)pyridin-1-ium tetrafluoroborate]: the minimum inhibitory concentration (MIC) in data set [1] stood at 4 µg/mL; against S. aureus, 1 µg/mL; against P. aeruginosa ATCC 27853, 8 µg/mL; in [2] it was 8 µg/mL; in data set [3], 25.4 µg/mL; in the data set with E. faecium F118 (VRE) it was 5 µg/mL. Also, the MIC in data set [5] is 0.5 µg/mL; in data set [6], 1 µg/mL; in [7] it was 1 µg/mL; in [8], 10 µg/mL; in data set [10], 16 µg/mL; in data set [11], 8 µg/mL. Further, in data set [12], the MIC worked out at 8 µg/mL. In data set [15], the “inhibition of macromolecular synthesis pathways” value was “inhibited all pathways at low concentrations”. Further, the Kd in data set [4] (setting [16]) amounted to 0.54 ± 0.16 µM. In addition, the cytotoxic concentration (CC50) at 72 h in [9] is 0.33 µg/mL.
For `CN1/C(=C/C=C/c2cc(-c3ccccc3)cc(-c3ccccc3)[n+]2C)C(C)(C)c2ccccc21.F[B-](F)(F)F` [SF-5-219, 1-Methyl-2,4-diphenyl-6-((1E,3E)-3-(1,3,3-trimethylindolin-2-ylidene)prop-1-en-1-yl)pyridin-1-ium tetrafluoroborate], the MIC in data set [1] is no less than 32 µg/mL; in the data set with P. aeruginosa ATCC 27853, no less than 32 µg/mL; in [2], 32 µg/mL; in [3], 32 µg/mL; against E. faecium F118 (VRE), 5 µg/mL; in [5], 0.5 µg/mL. The MIC in data set [6] is 1 µg/mL; in data set [7], 1 µg/mL; in [8], 32 µg/mL; in [10], no less than 32 µg/mL; in [11], 8 µg/mL; in data set [12] it was 8 µg/mL. Also, in data set [4] (setting [16]), the Kd came to 7.4 ± 3.08 µM. This molecule also registered a half-maximal cytotoxic concentration (CC50) at 72 h in data set [9] of 0.25 µg/mL.
In the case of `CCOc1ccc(-c2cc(C=CC=C3N(C)c4ccccc4C3(C)C)o[c+](-c3ccc(OCC)cc3)c2)cc1` [BAS00127537, 2,4-Bis-(4-ethoxy-phenyl)-6-[3-(1,3,3-trimethyl-1,3-dihydro-indol-2-ylidene)-propenyl]-pyranylium], the “reduction in Lipid II-binding affinity compared to BAS00127538” value in data set [4] (from Table 1) was ~ 15 fold.
As for `CN(C)CC[n+]1c(/C=C/C=C2/N(C)c3ccccc3C2(C)C)cc(-c2ccccc2)cc1-c1ccccc1.F[B-](F)(F)F` [SF-5-334, 1-(2-(Dimethylamino)ethyl)-2,4-diphenyl-6-((1E,3E)-3-(1,3,3-trimethylindolin-2-ylidene)prop-1-en-1-yl) pyridin-1-ium tetrafluoroborate], the MIC in [1] is no less than 32 µg/mL; against P. aeruginosa ATCC 27853, no less than 32 µg/mL; in data set [2], no less than 32 µg/mL; in [3], no less than 32 µg/mL; in the data set with E. faecium F118 (VRE), 32 µg/mL; in data set [5], 8 µg/mL. The MIC was 16 µg/mL in data set [6]; 16 µg/mL in data set [7]; no less than 32 µg/mL in [8]; no less than 32 µg/mL in data set [10]; 32 µg/mL in data set [11]; 32 µg/mL in [12]. In addition, the Kd in data set [4] (setting [16]) stood at 1.9 ± 0.86 µM. The molecule further came in with a cytotoxic concentration (CC50) at 72 h in [9] of 2.25 µg/mL.
